{
  "source": "ChEMBL document CHEMBL4138058",
  "about": "“Design and synthesis of novel selective estrogen receptor degradation inducers based on the diphenylheptane skeleton” (Medchemcomm, 2017)",
  "format_in_all_cases": "cell-based",
  "key": {"Estrogen receptor": {"target": "T1, Estrogen receptor (Homo sapiens, UniProt P03372)", "T1 sequence (P03372 whole entry)": "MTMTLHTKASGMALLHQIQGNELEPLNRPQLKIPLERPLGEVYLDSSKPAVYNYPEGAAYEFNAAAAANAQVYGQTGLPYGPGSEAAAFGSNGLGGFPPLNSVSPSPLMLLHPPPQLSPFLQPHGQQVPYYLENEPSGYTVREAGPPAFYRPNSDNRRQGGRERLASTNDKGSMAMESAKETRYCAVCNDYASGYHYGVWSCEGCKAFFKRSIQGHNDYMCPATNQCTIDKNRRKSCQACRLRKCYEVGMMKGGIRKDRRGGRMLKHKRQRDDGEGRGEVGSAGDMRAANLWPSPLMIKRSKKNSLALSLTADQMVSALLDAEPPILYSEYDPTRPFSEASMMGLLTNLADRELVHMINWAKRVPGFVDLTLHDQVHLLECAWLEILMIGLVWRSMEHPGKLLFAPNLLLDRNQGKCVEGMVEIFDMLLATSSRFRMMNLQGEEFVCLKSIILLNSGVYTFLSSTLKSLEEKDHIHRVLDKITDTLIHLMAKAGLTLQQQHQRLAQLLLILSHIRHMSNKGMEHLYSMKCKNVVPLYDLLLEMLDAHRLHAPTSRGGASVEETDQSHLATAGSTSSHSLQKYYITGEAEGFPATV", "test": "Antagonist activity at GAL4-fused human ERalpha LBD expressed in HEK293 cells assessed as inhibition of 17beta-estradiol-induced transcriptional activation after 16 to 20 hrs by luciferase reporter gene assay", "outline": "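HEK293 cells grown in phenol red-free DMEM with 10% FBS at 37 °C, 5% CO2. Calcium phosphate co-transfection with GAL4-hERα LBD plasmid, MH100x4-tk-luciferase reporter and β-galactosidase normalization plasmid. Compounds added 8 h post-transfection with 0.3 nM 17β-estradiol; harvested 16–20 h later. Luciferase normalized to β-galactosidase; means of triplicate assays.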"}, "[1]": {"target": "T2, Vitamin D3 receptor (Homo sapiens) (UniProt P11473)", "T2 sequence (whole entry)": "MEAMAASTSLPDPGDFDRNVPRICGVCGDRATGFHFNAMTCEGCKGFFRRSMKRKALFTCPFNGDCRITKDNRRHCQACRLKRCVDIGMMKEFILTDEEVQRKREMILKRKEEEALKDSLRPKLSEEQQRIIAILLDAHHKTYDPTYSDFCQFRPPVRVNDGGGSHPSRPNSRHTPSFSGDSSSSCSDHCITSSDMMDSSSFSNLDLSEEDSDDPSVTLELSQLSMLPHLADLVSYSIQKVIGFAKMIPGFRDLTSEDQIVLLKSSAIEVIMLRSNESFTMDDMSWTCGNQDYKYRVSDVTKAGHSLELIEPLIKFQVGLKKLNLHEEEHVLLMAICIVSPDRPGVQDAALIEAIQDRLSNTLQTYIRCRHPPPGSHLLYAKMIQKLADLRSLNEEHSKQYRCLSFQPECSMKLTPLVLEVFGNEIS", "test": "Downregulation of VDR expression in human MCF7 cells at 3 uM after 6 hrs in presence of proteasome inhibitor MG132 by Western blot method relative to lamin B", "outline": "(§1)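 MCF-7 cells kept in DMEM with 10% FBS, kanamycin and 10 μg/mL insulin, then exposed to compounds for 6 h. Lysates made in SDS buffer (0.1 M Tris-HCl pH 8.0, 10% glycerol, 1% SDS), boiled, BCA-normalized and run on SDS-PAGE. Blots probed with anti-ERα, AR, AhR or VDR and β-actin or lamin B. Chemiluminescence quantified as target/loading-protein ratio; means ± S.E., n=3.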"}, "[2]": {"target": "T3, Estrogen receptor (Homo sapiens) (UniProt P03372)", "T3 sequence (whole entry)": "T1 sequence (P03372 whole entry)", "test": "Downregulation of ERalpha expression in human MCF7 cells at 3 uM after 6 hrs in presence of proteasome inhibitor MG132 by Western blot method relative to lamin B", "outline": "as §1"}, "[3]": {"target": "T4, Androgen receptor (Homo sapiens) (UniProt P10275)", "T4 sequence (whole entry)": "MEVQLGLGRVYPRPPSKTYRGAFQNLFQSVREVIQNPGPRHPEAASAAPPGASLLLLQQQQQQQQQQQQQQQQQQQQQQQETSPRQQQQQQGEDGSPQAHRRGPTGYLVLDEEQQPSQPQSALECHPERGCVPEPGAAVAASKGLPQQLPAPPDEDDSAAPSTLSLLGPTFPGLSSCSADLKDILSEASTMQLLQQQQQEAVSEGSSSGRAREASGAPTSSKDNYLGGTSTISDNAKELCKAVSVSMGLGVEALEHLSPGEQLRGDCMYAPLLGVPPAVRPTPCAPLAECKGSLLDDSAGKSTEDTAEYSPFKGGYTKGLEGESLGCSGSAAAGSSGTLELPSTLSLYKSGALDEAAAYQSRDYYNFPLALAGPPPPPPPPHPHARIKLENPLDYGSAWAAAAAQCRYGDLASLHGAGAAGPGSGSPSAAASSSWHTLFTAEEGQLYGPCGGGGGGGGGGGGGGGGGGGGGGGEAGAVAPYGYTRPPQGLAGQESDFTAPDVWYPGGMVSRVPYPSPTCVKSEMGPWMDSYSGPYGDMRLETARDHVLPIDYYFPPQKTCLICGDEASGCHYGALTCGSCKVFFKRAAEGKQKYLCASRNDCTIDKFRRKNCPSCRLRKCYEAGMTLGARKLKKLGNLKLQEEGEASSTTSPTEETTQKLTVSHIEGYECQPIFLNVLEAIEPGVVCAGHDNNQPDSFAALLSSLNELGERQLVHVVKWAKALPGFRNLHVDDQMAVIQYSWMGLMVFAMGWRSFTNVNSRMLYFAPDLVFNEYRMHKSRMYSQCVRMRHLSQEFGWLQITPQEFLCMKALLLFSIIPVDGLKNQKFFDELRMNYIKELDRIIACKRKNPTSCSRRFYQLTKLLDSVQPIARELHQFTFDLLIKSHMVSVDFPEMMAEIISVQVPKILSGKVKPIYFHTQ", "test": "Downregulation of androgen receptor expression in human MCF7 cells at 10 uM after 6 hrs by Western blot method relative to lamin B", "outline": "as §1"}, "[4]": {"target": "T3, Estrogen receptor (Homo sapiens)", "test": "Downregulation of ERalpha expression in human MCF7 cells at 10 uM after 6 hrs by Western blot method relative to beta-actin", "outline": "as §1"}},
  "data": [
    {"smiles": "CCCCCCCCCCNCCOc1ccc(C(CCC)(CCC)c2ccc(O)c(C)c2)cc1C", "values": [
      {"measurement": "IC50", "setting": "Estrogen receptor", "result": 45, "unit": "nM"},
      {"measurement": "Activity", "setting": "[1]", "result": 83, "unit": "%"},
      {"measurement": "Activity", "setting": "[2]", "result": 101, "unit": "%"},
      {"measurement": "Activity", "setting": "[3]", "result": 98, "unit": "%"},
      {"measurement": "Activity", "setting": "[4]", "result": 44, "unit": "%"}
    ]}
  ]
}
